inhibition, IC50 and bioavailability data for 1 molecule are collected here from ChEMBL document CHEMBL3627690, “Scaffold-Hopping and Structure-Based Discovery of Potent, Selective, And Brain Penetrant N-(1H-Pyrazol-3-yl)pyridin-2-amine Inhibitors of Dual Leucine Zipper Kinase (DLK, MAP3K12)” (J Med Chem, 2015).

In series [1] the target is Macrophage colony-stimulating factor 1 receptor (Homo sapiens, UniProt P07333). In words: Inhibition of CSF1R (unknown origin) at 1 uM by FRET method. Put shortly: (§1)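 SelectScreen panel of 58 kinases, each tested at a single 1 µM compound concentration. Read-out was Z′-LYTE FRET of labeled peptide phosphorylation, run by the vendor's protocols, reported as percent inhibition.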

Series [2] deals with Mitogen-activated protein kinase kinase kinase 10 (Homo sapiens, UniProt Q02779). Put plainly: Inhibition of MLK2 (unknown origin) by FRET method. Put shortly: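 Biochemical IC50 determination from a 10-point dose-response in an enzymatic Z′-LYTE assay. Labeled-peptide phosphorylation was read by FRET under the vendor's protocols.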
The target of series [3] is Myotonin-protein kinase (Homo sapiens) (UniProt Q09013). Put plainly: Inhibition of DMPK (unknown origin) at 1 uM by FRET method. The gist of the method:
as §1

Series [4] addresses Ribosomal protein S6 kinase beta-1 (Homo sapiens) (UniProt P23443). Put plainly: Inhibition of p70S6K (unknown origin) at 1 uM by FRET method. Put shortly:
(§2)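 Single-point screen at 1 uM against a panel of 58 representative kinases. Readout was labeled-peptide phosphorylation by FRET (Z′-LYTE), using the vendor's protocols.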

Series [5] has as its target MAP kinase-activated protein kinase 2 (Homo sapiens) (UniProt P49137). Put plainly: Inhibition of MAPKAPK2 (unknown origin) at 1 uM by FRET method. The gist of the method: as §1
The target in series [6] is Ephrin type-A receptor 2 (Homo sapiens) (UniProt P29317). In words: Inhibition of EphA2 (unknown origin) at 1 uM by FRET method. Put shortly:
as §1

The target in series [7] is Dual specificity tyrosine-phosphorylation-regulated kinase 3 (Homo sapiens) (UniProt O43781). In words: Inhibition of DYRK3 (unknown origin) at 1 uM by FRET method. The gist of the method:
as §1

Series [8] concerns the target Receptor tyrosine-protein kinase erbB-2 (Homo sapiens) (UniProt P04626). Put plainly: Inhibition of ErbB2 (unknown origin) at 1 uM by FRET method. Put shortly:
as §1

Series [9] is described as follows: Oral bioavailability in […] rat at 1 or 5 mg/kg. In kind it is ADME, organism-based. The following applies: in vivo. Put shortly: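 Rat PK: iv dosing at 0.4 or 1 mg/kg as a 60% PEG solution, po dosing at 1 or 5 mg/kg as an aqueous suspension with 1% methylcellulose.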
Series [10] deals with Angiopoietin-1 receptor (Homo sapiens) (UniProt Q02763). Put plainly: Inhibition of Tie2 (unknown origin) at 1 uM by FRET method. Put shortly: as §2

Bounds are passed on as bounds.

Sequence of Myotonin-protein kinase (Homo sapiens) (Q09013 whole entry): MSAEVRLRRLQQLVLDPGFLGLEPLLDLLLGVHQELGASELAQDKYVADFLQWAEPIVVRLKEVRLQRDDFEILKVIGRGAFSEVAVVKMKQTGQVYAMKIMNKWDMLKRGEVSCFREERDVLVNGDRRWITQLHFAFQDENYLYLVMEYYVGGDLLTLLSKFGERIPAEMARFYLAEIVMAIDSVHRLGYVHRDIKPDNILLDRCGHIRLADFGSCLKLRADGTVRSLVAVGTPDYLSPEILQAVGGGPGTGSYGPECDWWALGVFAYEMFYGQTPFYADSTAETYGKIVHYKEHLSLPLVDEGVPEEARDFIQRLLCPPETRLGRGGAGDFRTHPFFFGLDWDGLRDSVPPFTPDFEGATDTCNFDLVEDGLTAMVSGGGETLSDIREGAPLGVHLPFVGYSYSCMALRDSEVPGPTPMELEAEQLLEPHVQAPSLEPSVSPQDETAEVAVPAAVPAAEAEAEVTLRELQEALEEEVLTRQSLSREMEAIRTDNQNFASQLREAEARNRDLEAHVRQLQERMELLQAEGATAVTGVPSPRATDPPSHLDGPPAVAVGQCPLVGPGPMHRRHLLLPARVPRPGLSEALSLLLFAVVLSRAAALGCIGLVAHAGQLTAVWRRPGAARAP
Sequence of Receptor tyrosine-protein kinase erbB-2 (Homo sapiens) (P04626 whole entry): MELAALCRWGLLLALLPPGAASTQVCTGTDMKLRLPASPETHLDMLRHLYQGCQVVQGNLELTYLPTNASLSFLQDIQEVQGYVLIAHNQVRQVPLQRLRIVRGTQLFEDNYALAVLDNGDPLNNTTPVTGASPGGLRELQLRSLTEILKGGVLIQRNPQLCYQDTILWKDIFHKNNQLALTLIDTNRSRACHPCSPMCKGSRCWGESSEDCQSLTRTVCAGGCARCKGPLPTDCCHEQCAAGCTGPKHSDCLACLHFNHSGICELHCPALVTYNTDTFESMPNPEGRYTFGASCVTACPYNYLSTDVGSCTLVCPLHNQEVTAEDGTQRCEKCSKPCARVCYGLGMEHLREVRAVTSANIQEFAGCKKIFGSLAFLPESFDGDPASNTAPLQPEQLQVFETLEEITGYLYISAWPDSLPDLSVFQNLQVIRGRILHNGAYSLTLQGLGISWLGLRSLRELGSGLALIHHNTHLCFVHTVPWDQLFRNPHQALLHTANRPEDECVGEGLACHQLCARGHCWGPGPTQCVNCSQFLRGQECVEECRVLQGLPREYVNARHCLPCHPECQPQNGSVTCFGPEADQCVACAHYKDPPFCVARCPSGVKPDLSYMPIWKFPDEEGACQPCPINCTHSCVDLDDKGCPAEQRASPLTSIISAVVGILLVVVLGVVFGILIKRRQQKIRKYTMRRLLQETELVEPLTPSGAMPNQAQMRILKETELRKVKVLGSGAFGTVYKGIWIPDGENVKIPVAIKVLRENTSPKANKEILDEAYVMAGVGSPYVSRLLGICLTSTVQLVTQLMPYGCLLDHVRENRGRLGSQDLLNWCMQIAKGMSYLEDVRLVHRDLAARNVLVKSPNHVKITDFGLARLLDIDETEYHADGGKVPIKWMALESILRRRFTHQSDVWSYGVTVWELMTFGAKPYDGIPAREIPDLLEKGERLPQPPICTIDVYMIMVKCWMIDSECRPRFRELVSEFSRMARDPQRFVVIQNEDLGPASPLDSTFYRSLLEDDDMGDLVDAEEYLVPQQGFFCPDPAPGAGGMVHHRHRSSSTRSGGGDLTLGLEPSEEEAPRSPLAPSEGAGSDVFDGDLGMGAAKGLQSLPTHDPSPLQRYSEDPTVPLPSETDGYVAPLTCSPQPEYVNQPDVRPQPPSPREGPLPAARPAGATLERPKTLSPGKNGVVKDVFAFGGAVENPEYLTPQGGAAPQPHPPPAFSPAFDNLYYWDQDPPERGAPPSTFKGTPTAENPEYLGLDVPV
Sequence of Dual specificity tyrosine-phosphorylation-regulated kinase 3 (Homo sapiens) (O43781 whole entry): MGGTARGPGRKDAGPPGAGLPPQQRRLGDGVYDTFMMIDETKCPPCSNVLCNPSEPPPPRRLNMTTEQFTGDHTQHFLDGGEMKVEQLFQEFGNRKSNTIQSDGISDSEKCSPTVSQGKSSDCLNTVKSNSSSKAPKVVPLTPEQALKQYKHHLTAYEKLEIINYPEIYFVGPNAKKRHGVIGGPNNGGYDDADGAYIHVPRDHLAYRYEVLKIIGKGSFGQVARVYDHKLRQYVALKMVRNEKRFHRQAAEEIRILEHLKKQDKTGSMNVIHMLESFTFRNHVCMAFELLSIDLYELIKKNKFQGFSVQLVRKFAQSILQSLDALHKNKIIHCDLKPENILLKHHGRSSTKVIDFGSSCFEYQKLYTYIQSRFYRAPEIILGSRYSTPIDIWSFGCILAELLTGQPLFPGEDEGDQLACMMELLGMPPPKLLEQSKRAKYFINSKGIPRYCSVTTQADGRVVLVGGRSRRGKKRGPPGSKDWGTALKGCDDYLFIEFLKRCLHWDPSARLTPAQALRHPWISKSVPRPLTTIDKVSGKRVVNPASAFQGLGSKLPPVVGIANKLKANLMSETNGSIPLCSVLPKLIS
Sequence of Mitogen-activated protein kinase kinase kinase 10 (Q02779 whole entry): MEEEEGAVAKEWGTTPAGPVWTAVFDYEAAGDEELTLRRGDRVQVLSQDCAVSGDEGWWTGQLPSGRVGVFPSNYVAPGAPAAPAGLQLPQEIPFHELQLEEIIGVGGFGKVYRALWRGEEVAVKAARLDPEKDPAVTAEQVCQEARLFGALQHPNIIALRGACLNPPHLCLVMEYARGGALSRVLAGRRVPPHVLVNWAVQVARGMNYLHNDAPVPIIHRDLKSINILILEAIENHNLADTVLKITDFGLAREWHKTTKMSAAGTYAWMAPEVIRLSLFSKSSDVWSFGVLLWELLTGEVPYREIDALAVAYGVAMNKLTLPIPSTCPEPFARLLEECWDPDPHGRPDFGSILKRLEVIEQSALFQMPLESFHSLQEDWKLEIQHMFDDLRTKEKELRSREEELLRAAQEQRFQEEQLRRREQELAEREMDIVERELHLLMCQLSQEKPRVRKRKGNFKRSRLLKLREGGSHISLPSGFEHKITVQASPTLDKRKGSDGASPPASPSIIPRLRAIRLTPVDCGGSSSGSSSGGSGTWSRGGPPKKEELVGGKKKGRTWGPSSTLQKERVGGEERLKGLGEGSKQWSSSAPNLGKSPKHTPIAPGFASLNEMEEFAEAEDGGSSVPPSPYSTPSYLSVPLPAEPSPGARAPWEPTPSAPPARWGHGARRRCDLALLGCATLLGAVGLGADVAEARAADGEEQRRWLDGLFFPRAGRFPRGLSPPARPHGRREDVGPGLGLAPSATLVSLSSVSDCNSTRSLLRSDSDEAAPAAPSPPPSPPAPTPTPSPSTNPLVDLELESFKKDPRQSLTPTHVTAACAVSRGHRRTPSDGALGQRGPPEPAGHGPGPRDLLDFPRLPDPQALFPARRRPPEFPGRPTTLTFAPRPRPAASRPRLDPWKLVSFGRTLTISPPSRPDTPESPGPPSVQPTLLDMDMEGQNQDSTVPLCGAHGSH
Sequence of MAP kinase-activated protein kinase 2 (Homo sapiens) (P49137 whole entry, looked up): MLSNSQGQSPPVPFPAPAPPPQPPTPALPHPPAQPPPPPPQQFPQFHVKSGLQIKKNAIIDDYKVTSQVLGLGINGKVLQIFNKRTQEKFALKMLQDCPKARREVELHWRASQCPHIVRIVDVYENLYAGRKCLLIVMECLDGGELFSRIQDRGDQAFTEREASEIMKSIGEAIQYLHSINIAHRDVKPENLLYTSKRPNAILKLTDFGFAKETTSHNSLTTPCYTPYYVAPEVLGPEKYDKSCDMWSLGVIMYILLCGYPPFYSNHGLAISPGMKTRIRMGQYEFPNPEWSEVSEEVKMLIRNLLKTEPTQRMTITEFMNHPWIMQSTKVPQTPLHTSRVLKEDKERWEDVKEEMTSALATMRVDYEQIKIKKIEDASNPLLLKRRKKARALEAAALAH
Sequence of Ribosomal protein S6 kinase beta-1 (Homo sapiens) (P23443 whole entry, looked up): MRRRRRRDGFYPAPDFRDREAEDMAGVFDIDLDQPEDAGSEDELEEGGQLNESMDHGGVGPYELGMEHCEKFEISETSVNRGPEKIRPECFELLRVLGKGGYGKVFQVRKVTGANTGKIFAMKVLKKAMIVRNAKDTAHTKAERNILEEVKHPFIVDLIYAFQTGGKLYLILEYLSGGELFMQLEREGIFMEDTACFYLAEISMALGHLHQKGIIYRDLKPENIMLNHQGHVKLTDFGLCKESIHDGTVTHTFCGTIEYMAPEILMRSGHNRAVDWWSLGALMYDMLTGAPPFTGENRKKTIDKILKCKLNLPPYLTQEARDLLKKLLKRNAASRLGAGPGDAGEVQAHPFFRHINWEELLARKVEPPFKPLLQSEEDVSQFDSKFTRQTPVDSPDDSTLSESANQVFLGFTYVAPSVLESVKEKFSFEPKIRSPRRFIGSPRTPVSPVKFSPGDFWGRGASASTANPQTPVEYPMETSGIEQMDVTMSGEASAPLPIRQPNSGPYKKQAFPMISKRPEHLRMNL

For orientation: inhibition means the drop in the measured response relative to a control, in per cent. As a reminder, the IC50 is the concentration needed to halve the response being measured. Low readings indicate higher potency, high ones lower potency. As a reminder, the bioavailability is dose-corrected exposure relative to a reference, in per cent. A high value points to good availability. Take `N#Cc1ccnc(Nc2cc(C3CCN(C4COC4)CC3)n(C3CCCC3)n2)c1`: the inhibition in series [1] came out at 51.8%; in [3] it was 12%; in [4], 0.8%; in series [5], 6.7%; in [6] it was 23%; in series [7] it was 0.3%. Moreover, the inhibition in series [8] is 1%; in series [10], 1.8%. In [2], the IC50 was > 10 µM. In [9], this molecule yielded a bioavailability of 58%.
